In ChEMBL document CHEMBL1789904, “Imaging of Plasmodium liver stages to drive next-generation antimalarial drug discovery” (Science, 2011):

Tested on: Plasmodium yoelii
Assay: NOVARTIS: Antimalarial liver stage activity measured as reduction in Plasmodium yoelii schizont area in HepG2-A16-CD81 cells by immuno-fluorescence, and median schizont size at 10uM compound concentration
Type: functional, organism-based
Details: for IC50: Plasmodium yoelii, HepG2-A16-CD81
Summary of the method: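 Host and parasite nuclei stained with Hoechst 33342, parasites with αPyHSP70 antibody; 25 images per well by high-content imaging; median parasite (schizont) area measured by automated image analysis, ~50 schizonts per experiment, two or more independent experiments.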

| Compound | Schizont size [um] | IC50 [nM] |
| --- | --- | --- |
| Brc1ccc(Nc2nc(NCc3ccco3)c3ccccc3n2)cc1 | 35.17 | 163 |
| Cc1ccc2[nH]c(C)c(Br)c(=O)c2c1 | 29.96 | 252 |
| CCOC(=O)C1=C(C)NC2=C(C(=O)C(C(=O)OCC)C(c3cccc(OC)c3)C2)C1c1cc(OC)c(OC)c(OC)c1 (stereo unspecified) | 109.59 | 232 |
| CCCN(CCC)[P+](CCC)(c1ccc([P+](CCC)(N(CCC)CCC)N(CCC)CCC)cc1)N(CCC)CCC | 28.29 | 280 |
| Cc1nc2ccc(Br)cc2c(O)c1CC(C)C | 30.79 | 244 |
| O=C(Cc1ccccc1)NC(c1ccc(Cl)cc1)c1ccc2cccnc2c1O (stereo unspecified) | 17.33 | 190 |
| Cc1ccc(C2Sc3ccccc3NC3=C2C(=O)c2ccccc23)cc1 (stereo unspecified) | 27.03 | 278 |
| CCOC(=O)c1cnc2ccc(OC)cc2c1NCc1cccs1 | 31.63 | 193 |
| CC(=O)N(C)C1=C(N2CCOCC2)C(=O)c2ccccc2C1=O | 38.72 | 229 |
| Cc1cccc(NC(=S)NC2CC3CCCC(C2)N3CCc2ccccc2)c1 (stereo unspecified) | 67.74 | 277 |
| CCN(CC)CCCN(Cc1cc2cc(OC)c(OC)cc2[nH]c1=O)C(=S)Nc1cccc(Cl)c1 | 60.54 | 162 |
| CCC(C)Nc1nc(NC(C)CC)nc(N2CCCCCC2)n1 (stereo unspecified) | 20.35 | 300 |
| Cc1oc2c(c1C(=O)NCC1CCCO1)C(=O)c1ccccc1C2=O (stereo unspecified) | 21.4 | 189 |
| CCNC(=O)C1CCN(c2cccc3c2C(=O)N(C2CCCCCCC2)C3=O)CC1 | 30.48 | 269 |
| Cc1[nH]c2ccccc2c(=O)c1Br | 29.43 | 214 |
| Cc1ccc(Nc2nc(NCc3ccccc3)c3ccccc3n2)cc1 | 31.73 | 278 |
| CC[n+]1c(C=C2C=C(C)OC(C)=C2)sc2ccccc21.[Cl-] | 25.36 | 245 |

| Compound | Schizont size [um] | IC50 [nM] |
| --- | --- | --- |
| CCOC(=O)C1=C(C)NC2=C(C(=O)C(C(=O)OCC)C(c3ccc(OC)cc3)C2)C1c1ccc(OC)c(OC)c1 (stereo unspecified) | 86.53 | 240 |
| O=c1c2ccccc2[nH]c2ccc(F)cc12 | 29.64 | 223 |
| Cc1ccccc1N=Nc1ccc(NC(=O)c2ccco2)c(C)c1 | 51.87 | 300 |
| CCCN[P+](CC(C)C)(NCCC)NCCC | 27.24 | 281 |
| COc1ccc2nc(C)cc(Nc3ccc(Oc4ccc(Cl)c5ccccc45)c(Cl)c3)c2c1 | 22.65 | 267 |
| O=C(Nc1c2ccccc2nc2ccccc12)c1cc(Cl)ccc1O | 43.52 | 181 |
| CCCc1c(C)nc2ccccc2c1O | 34.55 | 279 |
| C=CCc1c(C)nc2ccc(Br)cc2c1O | 32.46 | 181 |
| CCCC(=O)NC(c1ccc(Cl)cc1)c1ccc2cccnc2c1O (stereo unspecified) | 14.09 | 190 |
| CCCCCCCc1cc(O)c2c3c(c(=O)oc2c1)CCC(C)C3 (stereo unspecified) | 31.52 | 247 |
| O=C1c2ccccc2C2=Nc3ccccc3SC(c3ccccc3F)C12 (stereo unspecified) | 28.6 | 239 |
| CCCCNC(=O)C(CC)Sc1nnc(-c2ccc(C)cc2)c(-c2ccc(C)cc2)n1 (stereo unspecified) | 31 | 291 |
| CN(C)c1ccc(-c2n(C)c3ccccc3[n+]2C)cc1.[Cl-] | 46.86 | 175 |
| CC[n+]1c(C=C2C=CN(C)C=C2)ccc2cc(C)ccc21.[I-] | 25.57 | 170 |
| CCCCc1c(CCC)c(=N)c2ccccc2n1C.I | 58.14 | 244 |
| Cc1nc2c(C)cccc2c(O)c1CC=C(Cl)Cl | 31.21 | 169 |
